Data: ChEMBL document CHEMBL1146579, “Antifungal agents from the roots of Cudrania cochinchinensis against Candida, Cryptococcus, and Aspergillus species” (2003)
≈ marks a conversion by molar mass, not a printed value.

Tests used:
Assay type in all cases: functional
Candida albicans [1] = test: Antifungal activity against Candida albicans ATCC 90028 after 48 to 96 hrs by broth microdilution method
Outline: (§1)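 Broth microdilution followed NCCLS with slight modification, giving MIC. Compounds were dissolved in DMSO as a 12.8 mg/mL stock and diluted in RPMI-1640, with final solvent below 1%. Yeasts were kept on modified Sabouraud dextrose agar or potato dextrose agar slants, and filamentous fungi on potato dextrose agar.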

Pichia kudriavzevii = test: Antifungal activity against Candida krusei ATCC 6258 after 48 to 96 hrs by broth microdilution method; outline: as §1
Aspergillus fumigatus [2] = test: Antifungal activity against Aspergillus fumigatus IFM 41236 after 48 to 96 hrs by broth microdilution method; outline: as §1
Nakaseomyces glabratus = test: Antifungal activity against Candida glabrata ATCC 90030 after 48 to 96 hrs by broth microdilution method; outline: as §1
Candida parapsilosis = test: Antifungal activity against Candida parapsilosis ATCC 22019 after 48 to 96 hrs by broth microdilution method; details: Lodderomyces parapsilosis; outline: as §1
Cryptococcus neoformans = test: Antifungal activity against Cryptococcus neoformans ATCC 90112 after 48 to 96 hrs by broth microdilution method
Outline: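 Broth microdilution followed NCCLS with slight modification, giving MIC. Yeasts were kept on modified Sabouraud dextrose agar or potato dextrose agar slants, and filamentous fungi on potato dextrose agar.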

Aspergillus nidulans = test: Antifungal activity against Aspergillus nidulans IFM 5396 after 48 to 96 hrs by broth microdilution method; outline: as §1
Aspergillus fumigatus [3] = test: Antifungal activity against Aspergillus fumigatus IFM 41374 after 48 to 96 hrs by broth microdilution method; outline: as §1
Candida albicans [4] = test: Antifungal activity against Candida albicans ATCC 90028 after 48 hrs by disk diffusion assay
Outline: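 Pure compounds were dissolved in MeOH at 10 mg/mL, about 0.4 mg absorbed per 8 mm paper disk, then air-dried. Plates of Yeast Morphology Agar were incubated 48 h at 30 °C, and the diameter of the inhibition zone was measured.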

Candida albicans [5] = test: Antifungal activity against Candida albicans ATCC 90028 at 100 ug/mL after 48 hrs by disk diffusion assay; details: ATCC 90028, 48 h, read-out: IZ
Outline: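 The 8 mm paper disk was dipped in the solution and air-dried. C. albicans ATCC 90028, preincubated in YPD broth, was the inoculum on Yeast Morphology Agar, incubated 48 h at 30 °C. Read-out was the diameter of the inhibition zone.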

Compound	MIC (Candida albicans [1]) [µg/mL]	MIC (Pichia kudriavzevii) [µg/mL]	MIC (Aspergillus fumigatus [2]) [µg/mL]	MIC (Nakaseomyces glabratus) [µg/mL]	MIC (Candida parapsilosis) [µg/mL]	MIC (Cryptococcus neoformans) [µg/mL]	MIC (Aspergillus nidulans) [µg/mL]	MIC (Aspergillus fumigatus [3]) [µg/mL]	inhibition zone (IZ) (Candida albicans [4]) [mm]	zone of inhibition at 100 µg/mL (Candida albicans [5]) [mm]
CC1(C)C=Cc2c(cc3oc4c(O)cccc4c(=O)c3c2O)O1	> 128	> 128	> 128	> 128	> 128	32 (≈ 103 µM)	> 128	> 128		
CC(C)=CCc1c(O)cc2oc3ccc(O)cc3c(=O)c2c1O	> 128	> 128	> 128	> 128	> 128	128 (≈ 410 µM)	> 128	> 128	9	
COc1cc(-c2coc3cc(O)cc(O)c3c2=O)ccc1O [3'-O-METHYLOROBOL]	> 128	> 128	> 128	> 128	> 128	> 128	> 128	> 128		
C[C@@H]1[C@H](O)[C@@H](C)/C=C/C=C/C=C/C=C/C=C/C=C/C=C/[C@H](O[C@@H]2O[C@H](C)[C@@H](O)[C@H](N)[C@@H]2O)C[C@@H]2O[C@](O)(C[C@@H](O)C[C@@H](O)[C@H](O)CC[C@@H](O)C[C@@H](O)CC(=O)O[C@H]1C)C[C@H](O)[C@H]2C(=O)O [AMPHOTERICIN B]	2 (≈ 2.16 µM)	2 (≈ 2.16 µM)	1 (≈ 1.08 µM)	1 (≈ 1.08 µM)	2 (≈ 2.16 µM)		2 (≈ 2.16 µM)	1 (≈ 1.08 µM)	22	18
COc1cc(O)c(C(=O)c2cccc(O)c2CC=C(C)C)c(O)c1 [CUDRANONE]	> 128	> 128	16 (≈ 48.7 µM)	> 128	> 128	> 128	16 (≈ 48.7 µM)	32 (≈ 97.5 µM)	9	

Continued by falling MIC (Candida albicans [1]), values first:

MIC (Candida albicans [1]) [µg/mL]	MIC (Pichia kudriavzevii) [µg/mL]	MIC (Aspergillus fumigatus [2]) [µg/mL]	MIC (Nakaseomyces glabratus) [µg/mL]	MIC (Candida parapsilosis) [µg/mL]	MIC (Cryptococcus neoformans) [µg/mL]	MIC (Aspergillus nidulans) [µg/mL]	MIC (Aspergillus fumigatus [3]) [µg/mL]	Compound	inhibition zone (IZ) (Candida albicans [4]) [mm]	zone of inhibition at 100 µg/mL (Candida albicans [5]) [mm]
64 (≈ 180 µM)	64 (≈ 180 µM)	64 (≈ 180 µM)	128 (≈ 359 µM)	128 (≈ 359 µM)	32 (≈ 89.8 µM)	64 (≈ 180 µM)	64 (≈ 180 µM)	CC(C)=CCc1c(O)cc2c(c1O)C(=O)CC(c1ccc(O)cc1O)O2 (stereo not given) [CUDRAFLAVANONE B]	9	
16 (≈ 43.7 µM)	16 (≈ 43.7 µM)	4 (≈ 10.9 µM)	16 (≈ 43.7 µM)	> 128	4 (≈ 10.9 µM)	8 (≈ 21.8 µM)	8 (≈ 21.8 µM)	CC(C)=CCc1cc(C(=O)c2cccc(O)c2CC=C(C)C)c(O)cc1O [CUDRAPHENONE B]		
